Measured values: ChEMBL document CHEMBL1909494, “Synthesis and structure-activity relationship studies of 4-arylthiosemicarbazides as topoisomerase IV inhibitors with Gram-positive antibacterial activity. Search for molecular basis of antibacterial activity of thiosemicarbazides” (Eur J Med Chem, 2011)
The source made the active and inactive calls.

Key:
[1] = system: Staphylococcus epidermidis; assay: Antibacterial activity against Staphylococcus epidermidis ATCC 12228 by agar dilution method; format: functional
[2] = system: Bacillus subtilis; assay: Antibacterial activity against Bacillus subtilis ATCC 6633 by agar dilution method; format: functional
[3] = system: Staphylococcus aureus; assay: Antibacterial activity against Staphylococcus aureus NCTC 4163 by agar dilution method; format: functional
[4] = system: Staphylococcus aureus; assay: Antibacterial activity against Staphylococcus aureus ATCC 25923 by agar dilution method; format: functional
[5] = system: Micrococcus luteus; assay: Antibacterial activity against Micrococcus luteus ATCC 10240 by agar dilution method; format: functional
[6] = system: Bacillus cereus; assay: Antibacterial activity against Bacillus cereus ATCC 11778 by agar dilution method; format: functional
[7] = system: Micrococcus luteus; assay: Antibacterial activity against Micrococcus luteus ATCC 9341 by agar dilution method; format: functional
[8] = system: Staphylococcus aureus; assay: Antibacterial activity against Staphylococcus aureus ATCC 6538 by agar dilution method; format: functional
[9] = system: Staphylococcus aureus; assay: Antibacterial activity against Staphylococcus aureus ATCC 29213 by agar dilution method; format: functional
[10] = (§1) Inhibition of Staphylococcus aureus topoisomerase 4 assessed as inhibition of decatenation of kDNA after 1 hr by agarose gel electrophoresis
In short: (§2)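 kDNA was incubated with 1 unit of topoisomerase IV in decatenation assay buffer with varying compound concentrations at 37 °C for 1 h. Reactions were stopped with 2x STOP buffer plus chloroform/iso-amyl alcohol and run on a 1% agarose gel in TAE for 1.5 h at 80 V, then stained with ethidium bromide. IC50 was the concentration preventing 50% conversion of kDNA to decatenated minicircles, derived from gel densitometry.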

[11] = target: DNA gyrase (Staphylococcus aureus) (UniProt P0A0K8+P20831); assay: Inhibition of Staphylococcus aureus gyrase using […] DNA as substrate after 1 hr by agarose gel electrophoresis; format: protein-complex assay; conditions: in the assay text read “relaxed” for “supercoiled”
Chain of DNA gyrase (Staphylococcus aureus) (P0A0K8 2-644 limits assumed): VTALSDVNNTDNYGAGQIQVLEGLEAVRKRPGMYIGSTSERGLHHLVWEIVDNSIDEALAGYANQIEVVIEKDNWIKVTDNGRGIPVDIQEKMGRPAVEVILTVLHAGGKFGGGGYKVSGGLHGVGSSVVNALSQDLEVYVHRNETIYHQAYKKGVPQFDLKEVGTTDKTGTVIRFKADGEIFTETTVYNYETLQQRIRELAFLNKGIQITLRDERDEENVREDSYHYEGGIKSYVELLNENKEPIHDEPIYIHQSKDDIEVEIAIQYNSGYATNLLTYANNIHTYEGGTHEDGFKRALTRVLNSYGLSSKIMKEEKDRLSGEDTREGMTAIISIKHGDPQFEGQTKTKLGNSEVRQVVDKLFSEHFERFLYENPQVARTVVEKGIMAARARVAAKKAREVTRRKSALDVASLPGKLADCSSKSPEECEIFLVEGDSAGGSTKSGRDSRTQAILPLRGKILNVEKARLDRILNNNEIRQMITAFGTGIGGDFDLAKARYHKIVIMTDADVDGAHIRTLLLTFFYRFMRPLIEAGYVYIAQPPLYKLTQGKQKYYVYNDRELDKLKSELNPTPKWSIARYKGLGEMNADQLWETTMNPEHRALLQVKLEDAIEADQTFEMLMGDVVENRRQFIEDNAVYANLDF
Chain of DNA gyrase (Staphylococcus aureus) (P20831 whole entry partner): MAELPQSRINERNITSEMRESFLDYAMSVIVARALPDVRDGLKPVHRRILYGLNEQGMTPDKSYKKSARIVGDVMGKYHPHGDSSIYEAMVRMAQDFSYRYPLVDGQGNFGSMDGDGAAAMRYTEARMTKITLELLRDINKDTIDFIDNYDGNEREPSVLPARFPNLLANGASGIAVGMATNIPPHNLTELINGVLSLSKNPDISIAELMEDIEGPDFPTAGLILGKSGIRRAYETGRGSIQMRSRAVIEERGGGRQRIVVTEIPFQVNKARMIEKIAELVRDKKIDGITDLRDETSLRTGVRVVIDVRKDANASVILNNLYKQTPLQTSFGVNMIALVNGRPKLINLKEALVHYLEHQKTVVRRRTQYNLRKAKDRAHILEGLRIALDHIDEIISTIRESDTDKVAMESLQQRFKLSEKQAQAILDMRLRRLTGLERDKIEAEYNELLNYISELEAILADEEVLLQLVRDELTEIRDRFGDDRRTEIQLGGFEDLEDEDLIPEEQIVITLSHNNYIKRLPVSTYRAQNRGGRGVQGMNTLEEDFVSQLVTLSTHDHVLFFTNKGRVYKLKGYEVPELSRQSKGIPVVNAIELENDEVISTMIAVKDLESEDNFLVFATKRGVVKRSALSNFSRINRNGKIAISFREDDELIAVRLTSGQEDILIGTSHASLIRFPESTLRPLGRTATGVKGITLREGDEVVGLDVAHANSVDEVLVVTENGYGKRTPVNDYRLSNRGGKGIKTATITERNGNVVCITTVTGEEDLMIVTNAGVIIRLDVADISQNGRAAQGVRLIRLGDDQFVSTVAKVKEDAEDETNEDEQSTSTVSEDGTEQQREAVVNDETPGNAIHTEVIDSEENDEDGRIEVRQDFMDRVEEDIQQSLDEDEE
In short: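 The enzyme was incubated in the manufacturer's supercoiling assay buffer with varying compound concentrations at 37 °C for 1 h. Samples were run on a 1% agarose gel in TAE for 3 h at 50 V, stained with ethidium bromide and viewed under UV.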

[12] = system: Staphylococcus aureus; assay: as §1; in short: as §2

Cc1nnsc1C(=O)NNC(=S)Nc1ccccc1C(F)(F)F
400 µg/mL: MIC [6] | MIC [8]
50 µg/mL: MIC [4]
200 µg/mL: MIC [1] | MIC [2] | MIC [5] | MIC [7] | MIC [9]
100 µg/mL: MIC [3]

O=C(NNC(=S)Nc1ccc(F)cc1F)c1cc2ccccc2[nH]1
100 µg/mL: MIC [1] | MIC [2] | MIC [3] | MIC [4] | MIC [6] | MIC [7] | MIC [8]
25 µg/mL: MIC [5]
295 µM: IC50 [10]
200 µg/mL: MIC [9]

Cc1nnsc1C(=O)NNC(=S)Nc1ccc([N+](=O)[O-])cc1
50 µg/mL: MIC [5]
200 µg/mL: MIC [9]
100 µg/mL: MIC [1] | MIC [2] | MIC [3] | MIC [4] | MIC [6] | MIC [7] | MIC [8]
inactive: inhibition [11] | inhibition [12]

O=C(NNC(=S)Nc1ccc([N+](=O)[O-])cc1)c1cc2ccccc2[nH]1
50 µg/mL: MIC [1] | MIC [2] | MIC [3] | MIC [4] | MIC [5] | MIC [6] | MIC [7] | MIC [8] | MIC [9]
14 µM: IC50 [10]

Cc1nnsc1C(=O)NNC(=S)Nc1ccc(Cl)cc1
100 µg/mL: MIC [3] | MIC [7] | MIC [8]
50 µg/mL: MIC [1] | MIC [2] | MIC [4] | MIC [5] | MIC [6] | MIC [9]

O=C(NNC(=S)Nc1ccccc1F)c1cc2ccccc2[nH]1
200 µg/mL: MIC [1] | MIC [3] | MIC [6] | MIC [8] | MIC [9]
100 µg/mL: MIC [2] | MIC [4] | MIC [5] | MIC [7]

Cc1nnsc1C(=O)NNC(=S)Nc1ccc(Cl)cc1Cl
100 µg/mL: MIC [1] | MIC [2] | MIC [3] | MIC [4] | MIC [5] | MIC [6] | MIC [7] | MIC [8] | MIC [9]

O=C(NNC(=S)Nc1ccc(F)cc1)c1cc2ccccc2[nH]1
100 µg/mL: MIC [1] | MIC [2] | MIC [3] | MIC [4] | MIC [6] | MIC [8] | MIC [9]
50 µg/mL: MIC [7]
25 µg/mL: MIC [5]

O=C(NNC(=S)Nc1ccccc1Br)c1cc2ccccc2[nH]1
100 µg/mL: MIC [4] | MIC [5] | MIC [7] | MIC [9]
200 µg/mL: MIC [1] | MIC [2] | MIC [3] | MIC [6] | MIC [8]

Cc1nnsc1C(=O)NNC(=S)Nc1ccc(F)cc1
100 µg/mL: MIC [5] | MIC [7]
400 µg/mL: MIC [3] | MIC [8] | MIC [9]
200 µg/mL: MIC [1] | MIC [2] | MIC [4] | MIC [6]

Cc1nnsc1C(=O)NNC(=S)Nc1ccc(Br)cc1
200 µg/mL: MIC [1] | MIC [3] | MIC [8] | MIC [9]
50 µg/mL: MIC [7]
403 µM: IC50 [10]
100 µg/mL: MIC [2] | MIC [4] | MIC [5] | MIC [6]

Cc1nnsc1C(=O)NNC(=S)Nc1cccc(F)c1
200 µg/mL: MIC [3] | MIC [4] | MIC [7]
400 µg/mL: MIC [1] | MIC [2] | MIC [6] | MIC [8] | MIC [9]
100 µg/mL: MIC [5]

Cc1nnsc1C(=O)NNC(=S)Nc1cc(F)ccc1F
200 µg/mL: MIC [2] | MIC [4] | MIC [5]
100 µg/mL: MIC [7]
400 µg/mL: MIC [1] | MIC [3] | MIC [6] | MIC [8] | MIC [9]

Cc1nnsc1C(=O)NNC(=S)Nc1ccccc1
400 µg/mL: MIC [1] | MIC [2] | MIC [3] | MIC [4] | MIC [6] | MIC [8] | MIC [9]
100 µg/mL: MIC [7]
200 µg/mL: MIC [5]

O=C(O)c1cn(C2CC2)c2cc(N3CCNCC3)c(F)cc2c1=O [CIPROFLOXACIN]
0.5 µg/mL: MIC [1] | MIC [3] | MIC [4] | MIC [8] | MIC [9]
< 0.125 µg/mL: MIC [2]
1 µg/mL: MIC [6]
2 µg/mL: MIC [5]
4 µg/mL: MIC [7]
